Data published in publication PMC12495087 (ESMO Open, 2025).
pKd: −log10 of the molar value.

Assays:
RET = conditions: read-out: kd, potency against RET; cited from earlier work
[1] = tested on: advanced solid tumors with RET gene alteration; assay: phase I study: tumor response per RECIST v.1.1, evaluable analysis set; type: in vivo, human
How it was run: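 Investigator assessed response by RECIST v1.1. Drug was taken orally once daily in 28-day cycles, 10–150 mg in part A escalation and 75 mg in part B expansion, until progression. ORR and DCR summarised with two-sided 95% exact CIs. Duration of response and other time-to-event endpoints estimated by Kaplan–Meier.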

[2] = tested on: RET-fusion-positive NSCLC; assay: phase I study: tumor response per RECIST v.1.1, NSCLC; type: in vivo, human
[3] = tested on: tumors with local RET results; assay: clinical outcome by local RET result; type: in vivo, human
How it was run: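 RET alteration was confirmed locally by DNA- or RNA-based assays of tumour tissue or blood. Patients took oral drug once daily in 28-day cycles (10–150 mg escalation; expansion at recommended phase II dose). Investigator assessed response by RECIST v1.1 in patients with evaluable overall response and percent tumour-size change from baseline. ORR and DCR summarised with two-sided 95% exact CIs.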

RET-mutant MTC = assay: phase I study: tumor response per RECIST v.1.1, MTC; type: in vivo, human
[4] = tested on: vascular endothelial growth factor receptor 2; conditions: cited from earlier work
[5] = phase I study: plasma pharmacokinetics; type: in vivo, human
RET G810 = conditions: cited from earlier work
[6] = tested on: tumors with cfDNA-detected RET alterations; assay: clinical outcome by cfDNA RET alteration; type: in vivo, human
How it was run: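 Adults with advanced RET-altered solid tumours took oral drug once daily in 28-day cycles (10–150 mg dose escalation; expansion at recommended phase II dose). RET status came from plasma cfDNA drawn at screening (within 28 days pre-dose), cycle 1 day 15 (±2 days) and cycle 2 day 1. Investigator assessed response by RECIST v1.1 in patients with evaluable response and tumour-size change. ORR/DCR given with two-sided 95% exact CIs.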

[7] = 58 patients with cfDNA RET alterations
[8] = cfDNA RET alteration total, n = 58

## COc1cc2cc(-c3ccc(CC(=O)Nc4cc(C(C)(C)C(F)(F)F)no4)cn3)cnc2cc1OC [BOS172738]
RET
  pKd: ≥ 9.00
[1]; 100 mg dose, part A
  objective DCR (ODCR): 93%
[1]; all confirmed responders
  median time to response: 1.79 months
[1]; one patient with brain metastases, first post-baseline scan
  reduction in brain target lesions: 43%
[1]; overall, evaluable analysis set
  median PFS: 7.16 months
[1]; parts A and B total, N=101
  BOR: CR: No patients
[1]; patients with brain metastases
  intracranial activity: intracranial activity was also observed
[2]; NSCLC
  median PFS: 6.18 months
[2]; confirmed responders with NSCLC
  median DoR: 10.17 months
[3]; local Indel, n = 6
  BOR: PD: 1 (17) n (%)
  BOR: PR: 1 (17) n (%)
  BOR: SD: 4 (67) n (%)
  DCR (PR + SD): 5 (83) n (%)
  ORR: 1 (17) n (%)
[3]; local RET fusions, n = 57
  BOR: PD: 10 (18) n (%)
  BOR: PR: 21 (37) n (%)
  BOR: SD: 26 (46) n (%)
  DCR (PR + SD): 47 (82) n (%)
  ORR: 21 (37) n (%)
[3]; local RET total, n = 93
  BOR: PD: 20 (22) n (%)
  BOR: PR: 28 (30) n (%)
  BOR: SD: 45 (48) n (%)
  DCR (PR + SD): 73 (78) n (%)
  ORR: 28 (30) n (%)
[3]; local SNV, n = 30
  BOR: PD: 9 (30) n (%)
  BOR: PR: 6 (20) n (%)
  BOR: SD: 15 (50) n (%)
  DCR (PR + SD): 21 (70) n (%)
  ORR: 6 (20) n (%)
RET-mutant MTC; MTC
  median PFS: 12.75 months
RET-mutant MTC; confirmed responders with MTC
  median DoR: 19.15 months
[4]
  specificity to RET compared with vascular endothelial growth factor receptor 2: > 300 fold
[5]; after dosing, cycle 1 day 1 and day 15
  plasma concentrations remained quantifiable through: ≥ 24 h
[5]; human, plasma, oral
  half-life: 41.9 to 84.1 h
[5]; human, plasma, oral, cycle 1 day 1, range across all dose levels
  Tmax: 3 to 10 h
[5]; human, plasma, oral, cycle 1 day 15, range across dose levels
  Tmax: 1 to 3.1 h
[5]; most treatment groups, based on mean trough concentration and effective t½
  steady state reached by: ≤ 15 days
RET G810
  activity against RET G810 resistance: able to overcome RET G810 resistance
[6]; [7]
  partial responses as best response: 29%
  progressive disease as best response: 28%
  stable disease as best response: 43%
[6]; [8]
  BOR: PD: 16 (28) n (%)
  BOR: PR: 17 (29) n (%)
  BOR: SD: 25 (43) n (%)
  DCR (PR + SD): 42 (72) n (%)
  ORR: 17 (29) n (%)
[6]; cfDNA RET fusions + SNV, n = 2
  BOR: PD: 1 (50) n (%)
  BOR: PR: 1 (50) n (%)
  BOR: SD: 0 n (%)
  DCR (PR + SD): 1 (50) n (%)
  ORR: 1 (50) n (%)
[6]; cfDNA RET fusions, n = 37
  BOR: PD: 6 (16) n (%)
  BOR: PR: 12 (32) n (%)
  BOR: SD: 19 (51) n (%)
  DCR (PR + SD): 31 (84) n (%)
  ORR: 12 (32) n (%)
[6]; cfDNA SNV, n = 19
  BOR: PD: 9 (47) n (%)
  BOR: PR: 4 (21) n (%)
  BOR: SD: 6 (32) n (%)
  DCR (PR + SD): 10 (53) n (%)
  ORR: 4 (21) n (%)
